Tests used:
[1] = molecular target: Protein-tyrosine kinase 2-beta (Homo sapiens) (UniProt Q14289); test: Inhibition of human recombinant PYK2 at 40 nM in presence of ATP by radiometric assay relative to control
[2] = molecular target: Tyrosine-protein kinase FRK (Homo sapiens) (UniProt P42685); test: Inhibition of human recombinant FRK at 40 nM related to control ULK1
[3] = molecular target: BDNF/NT-3 growth factors receptor (Homo sapiens) (UniProt Q16620); test: Inhibition of human recombinant TRKB at 500 nM in presence of ATP by radiometric assay relative to control
[4] = molecular target: T1, Interleukin-1 receptor-associated kinase 4 (Homo sapiens) (UniProt Q9NWZ3); test: Inhibition of human recombinant IRAK4 at 500 nM in presence of ATP by radiometric assay relative to control
T1 sequence (whole entry): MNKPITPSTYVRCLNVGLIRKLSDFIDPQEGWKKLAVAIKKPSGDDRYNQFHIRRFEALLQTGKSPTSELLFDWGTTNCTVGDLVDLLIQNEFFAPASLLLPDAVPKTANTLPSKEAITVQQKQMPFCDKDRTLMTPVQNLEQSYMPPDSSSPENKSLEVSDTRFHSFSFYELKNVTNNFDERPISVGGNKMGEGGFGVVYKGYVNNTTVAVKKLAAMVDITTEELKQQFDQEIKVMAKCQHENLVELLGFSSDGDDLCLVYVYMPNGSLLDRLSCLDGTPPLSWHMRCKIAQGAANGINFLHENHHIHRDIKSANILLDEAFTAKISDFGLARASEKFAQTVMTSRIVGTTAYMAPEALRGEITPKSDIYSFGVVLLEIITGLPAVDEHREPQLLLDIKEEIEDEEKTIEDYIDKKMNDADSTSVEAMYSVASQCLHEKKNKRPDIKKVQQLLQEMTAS

[5] = molecular target: Mitogen-activated protein kinase kinase kinase kinase 1 (Homo sapiens) (UniProt Q92918); test: Inhibition of human recombinant HPK1 at 500 nM in presence of ATP by radiometric assay relative to control
[6] = molecular target: T2, Tyrosine-protein kinase receptor TYRO3 (Homo sapiens) (UniProt Q06418); test: Inhibition of human recombinant TYRO3 at 15 nM related to control ULK1
T2 sequence (whole entry): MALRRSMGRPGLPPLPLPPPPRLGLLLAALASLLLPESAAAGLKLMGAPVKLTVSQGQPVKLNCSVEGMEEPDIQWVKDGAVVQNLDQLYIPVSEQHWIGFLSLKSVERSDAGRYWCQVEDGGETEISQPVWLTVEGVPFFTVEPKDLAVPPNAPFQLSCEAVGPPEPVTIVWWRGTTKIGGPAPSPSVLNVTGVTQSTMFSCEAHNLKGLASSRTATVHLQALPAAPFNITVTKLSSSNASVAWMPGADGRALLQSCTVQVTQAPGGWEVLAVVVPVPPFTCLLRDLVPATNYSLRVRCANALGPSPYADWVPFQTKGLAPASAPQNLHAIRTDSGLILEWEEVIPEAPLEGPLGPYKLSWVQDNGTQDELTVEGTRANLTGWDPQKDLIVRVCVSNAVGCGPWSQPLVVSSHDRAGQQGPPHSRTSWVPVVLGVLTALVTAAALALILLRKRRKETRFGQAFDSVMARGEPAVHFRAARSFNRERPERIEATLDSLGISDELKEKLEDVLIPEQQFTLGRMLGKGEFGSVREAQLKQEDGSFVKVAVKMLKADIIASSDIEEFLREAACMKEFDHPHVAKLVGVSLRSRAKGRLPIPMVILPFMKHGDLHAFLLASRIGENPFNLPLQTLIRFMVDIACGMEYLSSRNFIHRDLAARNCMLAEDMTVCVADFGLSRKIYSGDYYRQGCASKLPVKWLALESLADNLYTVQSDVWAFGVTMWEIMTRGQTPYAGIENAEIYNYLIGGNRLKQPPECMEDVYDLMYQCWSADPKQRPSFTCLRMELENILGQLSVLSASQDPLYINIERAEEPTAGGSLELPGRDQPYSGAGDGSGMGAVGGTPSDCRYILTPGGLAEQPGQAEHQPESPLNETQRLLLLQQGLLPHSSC

[7] = molecular target: T3, Aurora kinase A (Homo sapiens) (UniProt O14965); test: Inhibition of human recombinant AurA at 15 nM related to control ULK1
T3 sequence (whole entry): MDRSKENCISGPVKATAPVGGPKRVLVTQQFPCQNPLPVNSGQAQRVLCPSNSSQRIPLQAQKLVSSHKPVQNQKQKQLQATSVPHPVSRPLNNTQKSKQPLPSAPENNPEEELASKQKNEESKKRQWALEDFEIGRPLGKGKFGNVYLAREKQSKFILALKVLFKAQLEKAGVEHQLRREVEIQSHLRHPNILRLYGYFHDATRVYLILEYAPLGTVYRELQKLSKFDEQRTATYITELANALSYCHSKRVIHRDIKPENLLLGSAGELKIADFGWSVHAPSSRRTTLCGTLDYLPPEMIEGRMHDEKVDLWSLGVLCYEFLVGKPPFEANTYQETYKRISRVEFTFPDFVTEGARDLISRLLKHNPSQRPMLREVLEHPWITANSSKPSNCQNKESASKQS
In short: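 Panel of 327 recombinant human kinases, each assayed in vitro by radiometric activity assay in duplicate at a single inhibitor concentration per compound, chosen with reference to its ULK1 inhibition. Activity remaining was expressed as percent of vehicle control, and percent inhibition was calculated as 100 minus percent activity remaining.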

[8] = molecular target: T4, cAMP-dependent protein kinase catalytic subunit PRKX (Homo sapiens) (UniProt P51817); test: Inhibition of human recombinant PRKX at 15 nM related to control ULK1
T4 sequence (whole entry): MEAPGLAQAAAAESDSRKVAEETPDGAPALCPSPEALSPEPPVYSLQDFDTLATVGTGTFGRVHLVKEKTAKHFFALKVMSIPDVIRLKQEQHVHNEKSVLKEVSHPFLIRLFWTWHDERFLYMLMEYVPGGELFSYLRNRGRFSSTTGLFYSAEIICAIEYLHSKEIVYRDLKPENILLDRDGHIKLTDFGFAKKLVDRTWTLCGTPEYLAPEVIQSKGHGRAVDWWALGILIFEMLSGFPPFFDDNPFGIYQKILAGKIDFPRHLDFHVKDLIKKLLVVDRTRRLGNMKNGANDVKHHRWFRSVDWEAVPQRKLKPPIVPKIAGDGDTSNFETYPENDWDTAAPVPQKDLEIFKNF

Mitogen-activated protein kinase kinase kinase kinase 1 (Homo sapiens), sequence (Q92918 whole entry, looked up): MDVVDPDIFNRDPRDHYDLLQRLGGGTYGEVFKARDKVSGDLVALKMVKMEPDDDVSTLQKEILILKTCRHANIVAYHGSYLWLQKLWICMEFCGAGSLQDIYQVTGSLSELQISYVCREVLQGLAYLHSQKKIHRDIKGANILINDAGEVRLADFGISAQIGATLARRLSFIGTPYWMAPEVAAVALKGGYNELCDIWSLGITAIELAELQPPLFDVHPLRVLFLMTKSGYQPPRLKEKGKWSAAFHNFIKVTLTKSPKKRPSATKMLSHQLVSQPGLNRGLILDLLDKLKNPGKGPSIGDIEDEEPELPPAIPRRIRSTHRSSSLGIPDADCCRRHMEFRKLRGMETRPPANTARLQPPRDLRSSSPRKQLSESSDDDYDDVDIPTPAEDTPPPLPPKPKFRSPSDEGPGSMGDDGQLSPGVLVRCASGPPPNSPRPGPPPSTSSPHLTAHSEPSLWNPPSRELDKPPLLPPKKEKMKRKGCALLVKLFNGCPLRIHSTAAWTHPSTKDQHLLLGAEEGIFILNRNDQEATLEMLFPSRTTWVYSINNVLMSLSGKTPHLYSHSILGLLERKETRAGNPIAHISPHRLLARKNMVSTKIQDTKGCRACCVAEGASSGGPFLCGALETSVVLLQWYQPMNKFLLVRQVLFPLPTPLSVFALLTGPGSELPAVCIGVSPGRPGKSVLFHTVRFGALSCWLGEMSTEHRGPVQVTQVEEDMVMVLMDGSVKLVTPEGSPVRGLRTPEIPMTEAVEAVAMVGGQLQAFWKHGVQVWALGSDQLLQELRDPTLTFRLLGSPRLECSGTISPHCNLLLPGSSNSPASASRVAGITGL
Tyrosine-protein kinase FRK (Homo sapiens), sequence (P42685 whole entry): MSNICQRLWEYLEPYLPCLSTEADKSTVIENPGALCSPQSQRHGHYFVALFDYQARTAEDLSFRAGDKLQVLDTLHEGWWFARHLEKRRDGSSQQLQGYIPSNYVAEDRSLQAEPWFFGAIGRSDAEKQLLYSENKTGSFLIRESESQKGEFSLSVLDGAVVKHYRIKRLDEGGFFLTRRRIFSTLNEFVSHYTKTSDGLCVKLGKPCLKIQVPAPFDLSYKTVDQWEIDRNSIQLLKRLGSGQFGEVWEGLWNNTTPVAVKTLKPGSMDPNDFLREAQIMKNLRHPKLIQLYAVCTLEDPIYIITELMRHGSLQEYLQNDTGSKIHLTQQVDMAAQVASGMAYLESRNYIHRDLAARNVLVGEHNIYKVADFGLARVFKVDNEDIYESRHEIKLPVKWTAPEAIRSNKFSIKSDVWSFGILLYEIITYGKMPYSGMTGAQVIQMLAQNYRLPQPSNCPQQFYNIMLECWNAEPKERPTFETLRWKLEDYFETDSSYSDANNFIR
BDNF/NT-3 growth factors receptor (Homo sapiens), sequence (Q16620 32-822 limits assumed): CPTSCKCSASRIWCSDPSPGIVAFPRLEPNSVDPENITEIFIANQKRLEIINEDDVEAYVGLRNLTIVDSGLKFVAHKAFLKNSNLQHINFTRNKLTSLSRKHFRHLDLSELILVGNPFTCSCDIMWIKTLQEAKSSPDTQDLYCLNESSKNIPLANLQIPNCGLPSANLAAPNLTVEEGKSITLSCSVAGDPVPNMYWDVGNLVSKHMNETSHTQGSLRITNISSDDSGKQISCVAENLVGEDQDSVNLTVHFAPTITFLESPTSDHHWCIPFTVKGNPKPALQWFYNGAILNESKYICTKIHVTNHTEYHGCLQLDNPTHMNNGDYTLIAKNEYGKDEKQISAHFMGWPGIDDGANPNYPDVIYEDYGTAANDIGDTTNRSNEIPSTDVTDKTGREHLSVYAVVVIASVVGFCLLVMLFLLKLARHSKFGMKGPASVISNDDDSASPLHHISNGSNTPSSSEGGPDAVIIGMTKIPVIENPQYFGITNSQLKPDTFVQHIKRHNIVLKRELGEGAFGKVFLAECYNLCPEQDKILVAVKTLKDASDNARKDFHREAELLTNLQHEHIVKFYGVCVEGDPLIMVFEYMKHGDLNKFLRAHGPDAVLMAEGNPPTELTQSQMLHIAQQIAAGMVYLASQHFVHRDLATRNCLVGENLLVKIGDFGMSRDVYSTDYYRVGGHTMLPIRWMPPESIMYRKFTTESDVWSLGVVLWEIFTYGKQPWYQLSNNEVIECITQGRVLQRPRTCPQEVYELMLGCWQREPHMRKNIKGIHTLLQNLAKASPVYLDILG
Protein-tyrosine kinase 2-beta (Homo sapiens), sequence (Q14289 whole entry, looked up): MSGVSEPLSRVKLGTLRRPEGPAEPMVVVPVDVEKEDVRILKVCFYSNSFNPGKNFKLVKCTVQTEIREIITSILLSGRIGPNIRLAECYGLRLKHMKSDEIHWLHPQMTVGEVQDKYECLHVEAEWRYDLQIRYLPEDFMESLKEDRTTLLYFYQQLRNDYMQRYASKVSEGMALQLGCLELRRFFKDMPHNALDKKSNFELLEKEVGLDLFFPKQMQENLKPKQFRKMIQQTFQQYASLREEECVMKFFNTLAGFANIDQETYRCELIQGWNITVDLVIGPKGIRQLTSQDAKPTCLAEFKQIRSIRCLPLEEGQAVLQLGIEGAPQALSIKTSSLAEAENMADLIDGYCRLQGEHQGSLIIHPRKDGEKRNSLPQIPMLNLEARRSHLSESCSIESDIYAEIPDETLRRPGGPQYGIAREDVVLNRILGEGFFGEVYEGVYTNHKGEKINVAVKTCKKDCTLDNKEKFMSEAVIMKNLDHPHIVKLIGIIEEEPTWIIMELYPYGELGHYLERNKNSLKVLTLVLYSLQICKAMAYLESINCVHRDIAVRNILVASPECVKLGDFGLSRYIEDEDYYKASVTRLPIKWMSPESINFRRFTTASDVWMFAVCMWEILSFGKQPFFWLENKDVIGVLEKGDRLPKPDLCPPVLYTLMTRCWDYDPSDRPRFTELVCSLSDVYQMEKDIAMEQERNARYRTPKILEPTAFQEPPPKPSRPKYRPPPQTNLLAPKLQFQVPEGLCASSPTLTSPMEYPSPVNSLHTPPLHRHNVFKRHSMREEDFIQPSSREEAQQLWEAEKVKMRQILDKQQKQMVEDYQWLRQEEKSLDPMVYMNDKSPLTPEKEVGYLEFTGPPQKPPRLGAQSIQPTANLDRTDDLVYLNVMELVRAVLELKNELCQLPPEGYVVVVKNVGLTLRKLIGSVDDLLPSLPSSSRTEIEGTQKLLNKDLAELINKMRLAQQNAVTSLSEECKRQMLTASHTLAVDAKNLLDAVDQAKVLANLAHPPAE

Q: With `O=C(N[C@@H](C1CC1)C(F)(F)F)c1cc(-c2cnn3cc(-c4ccc(F)cc4)cnc23)cs1` as the molecule, how does the inhibition [1] read?
A: Its inhibition is 3%.

Q: And the fold change (FC) [2]?
A: Its fold change (FC) is 0.

Q: What does the source list for `CNC(=O)c1ccccc1Oc1nc(Nc2cc(OC)c(OC)c(OC)c2)ncc1Br`?
A: inhibition [3]: 48%; inhibition [4]: 6%; inhibition [5]: 32%

Q: How did the fold change (FC) [6] turn out when `CC(C)[C@H](NC(=O)c1cc(-c2cnn3cc(-c4ccc(OCCN5CCCCC5)cc4)cnc23)cs1)C(F)(F)F` was run?
A: Its fold change (FC) is 0.

Q: What about the fold change (FC) [7] of the same molecule?
A: The fold change (FC) was 0.15.

Q: And the fold change (FC) [8]?
A: The fold change (FC) was 0.18.
